Counter-ions that a name gives are not always drawn. Calls of active or inactive are those of the source. The calls are words filed in the database; no cut-off is given here.
Tests used:
Assay type in all cases: functional
Staphylococcus aureus [1] = test: Antimicrobial activity against Staphylococcus aureus ATCC 6538 at 0.0172 uM after 17 hrs by disk diffusion assay; settings: for zone of inhibition at 0.0172 µM: ATCC 6538, 17 h, read-out: IZ
Procedure, shortened: (§1)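 Disk diffusion per CLSI M2-A8. S. aureus grown on trypticase soy agar; five fresh colonies into trypticase soy broth, ~5 h standing at 35 °C, adjusted to A625 0.1 (0.5 McFarland), swabbed onto Mueller–Hinton agar. Compounds in 25% methanol/water, 15 µl loaded on 6 mm paper disks; plates ~17 h at 35 °C; inhibition zones recorded, duplicate plates per strain.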

Staphylococcus aureus [2] = test: Antimicrobial activity against Staphylococcus aureus ATCC 25923 at 0.0172 uM after 17 hrs by disk diffusion assay; settings: for zone of inhibition at 0.0172 µM: ATCC 25923, 17 h, read-out: IZ; procedure, shortened: as §1
Staphylococcus aureus [3] = test: Antimicrobial activity against Staphylococcus aureus ATCC 6538 at 0.0344 uM after 17 hrs by disk diffusion assay; settings: ATCC 6538, 17 h, read-out: IZ; procedure, shortened: as §1
Staphylococcus aureus [4] = test: Antimicrobial activity against Staphylococcus aureus ATCC 25923 at 0.0602 uM after 17 hrs by disk diffusion assay; settings: ATCC 25923, 17 h, read-out: IZ; procedure, shortened: as §1
Staphylococcus aureus [5] = test: Antimicrobial activity against Staphylococcus aureus ATCC 6538 at 0.0602 uM after 17 hrs by disk diffusion assay; settings: ATCC 6538, 17 h, read-out: IZ; procedure, shortened: as §1
Staphylococcus aureus [6] = test: Antimicrobial activity against Staphylococcus aureus ATCC 25923 at 0.019 uM after 17 hrs by disk diffusion assay; settings: ATCC 25923, 17 h, read-out: IZ; procedure, shortened: as §1
Staphylococcus aureus [7] = test: Antimicrobial activity against Staphylococcus aureus ATCC 6538 at 0.019 uM after 17 hrs by disk diffusion assay; settings: ATCC 6538, 17 h, read-out: IZ
Procedure, shortened: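 Disk diffusion on Mueller–Hinton agar (broth 2.1% w/v, agar 1.7%), following CLSI M2-A8. Inoculum from five fresh trypticase soy agar colonies grown about 5 h standing at 35 °C in trypticase soy broth, then adjusted to A625 0.1 (0.5 McFarland) and swabbed onto plates. Compounds in 25% methanol/water, 15 µl loaded on 6 mm paper disks. Plates incubated about 17 h at 35 °C, inhibition zones recorded, duplicate plates.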

Staphylococcus aureus [8] = test: Antimicrobial activity against Staphylococcus aureus ATCC 25923 at 0.00686 uM after 17 hrs by disk diffusion assay; settings: ATCC 25923, 17 h, read-out: IZ; procedure, shortened: as §1
Staphylococcus aureus [9] = test: Antimicrobial activity against Staphylococcus aureus ATCC 6538 at 0.00686 uM after 17 hrs by disk diffusion assay; settings: ATCC 6538, 17 h, read-out: IZ; procedure, shortened: as §1

SMILES | Activity (Staphylococcus aureus [1]) | Activity (Staphylococcus aureus [2]) | zone of inhibition at 0.0172 µM (Staphylococcus aureus [1]) [mm] | zone of inhibition at 0.0172 µM (Staphylococcus aureus [2]) [mm] | further results
C/C(=C1\CCOC1=O)[C@@H](O)[C@@H]1OCC[C@@H](O)[C@H]1O | inactive | inactive |  |  | 
C/C(=C\C(=O)OCCCCCCCC(=O)N[C@H]1CCCNC1=O)[C@@H](O)[C@@H]1OC[C@H](C/C=C/[C@@H](C)[C@H](C)O)[C@@H](O)[C@H]1O [THIOMARINOL H] |  |  | 16 | 10 | 
CCN(CC)C(=O)/C=C(\C)[C@@H](O)[C@@H]1OC[C@H](C/C=C/[C@@H](C)[C@H](C)O)[C@@H](O)[C@H]1O |  |  |  |  | zone of inhibition at 0.0344 µM (Staphylococcus aureus [3]): 15 mm
C/C(=C1/CCOC1=O)[C@@H](O)[C@@H]1OCC[C@@H](O)[C@H]1O | inactive | inactive |  |  | 
COC(=O)/C=C(\C)[C@@H](O)[C@@H]1OC[C@H](C/C=C/[C@@H](C)[C@H](C)O)[C@@H](O)[C@H]1O |  |  | 16 | 13 | 
CCCCNC(=O)/C=C(\C)[C@@H](O)[C@@H]1OC[C@H](C/C=C/[C@@H](C)[C@H](C)O)[C@@H](O)[C@H]1O |  |  |  |  | zone of inhibition at 0.0344 µM (Staphylococcus aureus [3]): 14 mm
C/C(=C\C(=O)OC(C)C)[C@@H](O)[C@@H]1OC[C@H](C/C=C/[C@@H](C)[C@H](C)O)[C@@H](O)[C@H]1O |  |  | 22 | 21 | 
C/C(=C\C(=O)O)[C@@H](O)[C@@H]1OC[C@H](C/C=C/[C@@H](C)[C@H](C)O)[C@@H](O)[C@H]1O | inactive | inactive |  |  | 
C/C(=C\C(=O)OCCCCCCCCC(=O)O)C[C@@H]1OC[C@H](C[C@H]2O[C@@H]2[C@@H](C)[C@H](C)O)[C@@H](O)[C@H]1O [PSEUDOMONIC ACID A CALCIUM SALT] |  |  | 32 | 26 | 
CCCCCC[C@H]1CO[C@@H]([C@H](O)/C(C)=C/C(=O)OCC)[C@H](O)[C@@H]1O | inactive | inactive |  |  | 
CN(C)[C@@H]1C(O)=C(C(N)=O)C(=O)[C@@]2(O)C(O)=C3C(=O)c4c(O)cccc4[C@@](C)(O)[C@H]3C[C@@H]12 [TETRACYCLINE HYDROCHLORIDE] |  |  |  |  | zone of inhibition at 0.0602 µM (Staphylococcus aureus [4]): 29 mm; zone of inhibition at 0.0602 µM (Staphylococcus aureus [5]): 28 mm
CCOC(=O)/C=C(\C)[C@@H](O)[C@@H]1OC[C@H](C/C=C/[C@@H](C)[C@H](C)O)[C@@H](O)[C@H]1O |  |  | 22 | 21 | 
CC1(C)S[C@@H]2[C@H](NC(=O)Cc3ccccc3)C(=O)N2[C@H]1C(=O)O [PENICILLIN G SODIUM] |  |  |  |  | zone of inhibition at 0.019 µM (Staphylococcus aureus [6]): 32 mm; zone of inhibition at 0.019 µM (Staphylococcus aureus [7]): 40 mm
CCOC(=O)/C=C(\C)[C@@H](O)[C@@H]1OCC[C@@H](O)[C@H]1O | inactive | inactive |  |  | 
CN[C@@H]1[C@H](O[C@H]2[C@H](O[C@H]3[C@H](O)[C@@H](O)[C@H](N=C(N)N)[C@@H](O)[C@@H]3N=C(N)N)O[C@@H](C)[C@]2(O)C=O)O[C@@H](CO)[C@H](O)[C@H]1O [STREPTOMYCIN SULFATE] |  |  |  |  | zone of inhibition at 0.00686 µM (Staphylococcus aureus [8]): 14 mm; zone of inhibition at 0.00686 µM (Staphylococcus aureus [9]): 16 mm

— ChEMBL document CHEMBL1140978, “Synthesis and preliminary antibacterial evaluation of simplified thiomarinol analogs” (2009)
